According to ChEMBL document CHEMBL1144504, “Antitumor studies. Part 1: design, synthesis, antitumor activity, and AutoDock study of 2-deoxo-2-phenyl-5-deazaflavins and 2-deoxo-2-phenylflavin-5-oxides as a new class of antitumor agents” (Bioorg Med Chem, 2007):

Assays:
CCRF-HSB-2 = test: Growth inhibition of human CCRF-HSB-2 cells by MTT assay; assay type: functional, cell-based
Summary of the method: (§1)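 5×10^3 cells per well seeded with compound added simultaneously, triplicate wells, 72 h at 37 °C in humidified 5% CO2. MTT (5 mg/mL stock in Ca/Mg-free PBS) added for a further 4 h at 37 °C. Formazan solubilized in 0.02 N HCl/50% DMF/20% SDS, OD570 read. Inhibition (%) = (1 − T/C) × 100 against mean control; IC50 taken from dose–response curve.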

KB = test: Growth inhibition of human KB cells by MTT assay; assay type: functional, cell-based; summary of the method: as §1
NCI-H460 = test: Growth inhibition of human NCI-H460 cells by MTT assay; assay type: functional, cell-based; summary of the method: as §1
HCT-116 = test: Growth inhibition of human HCT116 cells by MTT assay; assay type: functional, cell-based; summary of the method: as §1
A-431 [1] = test: Growth inhibition of human A431 cells by MTT assay; assay type: functional, cell-based; summary of the method: as §1
Mus musculus [2] = test: Weight change in intratumorally dosed BALB/c nude mouse bearing human A431 cells at 25 mg/kg after 17 days; assay type: functional, A-431
Summary of the method: (§2)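 BALB/c nude mice bearing subcutaneous A431 tumors, dosed from the day tumors reach 100–300 mm3. Vehicle: 0.5% gum arabic suspension. Intratumoral schedule: days 1-5, 8-12, 15-19. Intraperitoneal and oral schedule: daily, days 1-10. Body weight change in g recorded at 17 days (it), 10 days (ip) or 18 days (po) after treatment.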

A-431 [3] = test: Antitumor activity against human A431 xenograft in intratumorally dosed BALB/c nude mouse at 25 mg/kg after 17 days relative control; assay type: functional
Summary of the method: (§3)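 A431 implanted subcutaneously in BALB/c nude mice; dosing begins (day 1) when tumors reach 100–300 mm3. Compound suspended in 0.5% gum arabic. Intratumoral: five daily doses per week for 3 weeks (days 1-5, 8-12, 15-19). Intraperitoneal and oral: daily for 10 days (days 1-10). Tumor length a and width b measured 2–3 times weekly; volume = a×b²/2; T/C % = (Tn/T1)×100/(Cn/C1).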

Mus musculus [4] = test: Weight change in human A431 xenografted BALB/c nude mouse at 150 mg/kg, po after 18 days; assay type: functional; summary of the method: as §2
Mus musculus [5] = test: Weight change in human […] A431 xenografted BALB/c nude mouse at 75 mg/kg, po after 18 days; assay type: functional; summary of the method: as §2
A-431 [6] = test: Antitumor activity against human A431 xenograft in BALB/c nude mouse at 75 mg/kg, po after 18 days relative control; assay type: functional; summary of the method: as §3
A-431 [7] = test: Antitumor activity against human A431 xenograft in BALB/c nude mouse at 100 mg/kg, ip after 10 days relative control; assay type: functional; details: route intraperitoneal; summary of the method: as §3
A-431 [8] = test: Antitumor activity against human A431 xenograft in BALB/c nude mouse at 150 mg/kg, po after 18 days relative control; assay type: functional; summary of the method: as §3
Mus musculus [9] = test: Weight change in human A431 xenografted BALB/c nude mouse at 100 mg/kg, ip after 10 days; assay type: functional; details: route intraperitoneal; summary of the method: as §2
Mus musculus [10] = test: Weight change in human A431 xenografted BALB/c nude mouse at 1 mg/kg, ip after 10 days; assay type: functional; details: route intraperitoneal
Summary of the method: (§4)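 A431 cells implanted subcutaneously into BALB/c nude mice. Dosing began (day 1) once tumors reached 100–300 mm3, given ip as a suspension in 0.5% gum arabic, daily for days 1–10. Tumor length (a) and width (b) were measured 2–3 times weekly; volume = (a×b²)/2. T/C % = (Tn/T1)×100/(Cn/C1), read on day 10. Body weight change was given in g.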

A-431 [11] = test: Antitumor activity against human A431 xenograft in BALB/c nude mouse at 1 mg/kg, po after 18 days relative control; assay type: functional
Summary of the method: (§5)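 Subcutaneous A431 xenografts in BALB/c nude mice were dosed orally once tumors reached 100–300 mm3 (day 1). Dosing was daily for days 1–10 as a suspension in 0.5% gum arabic. Volume = (a×b²)/2 from calipered length and width. Relative volume T/C % = (Tn/T1)×100/(Cn/C1) and body weight change (g) were assessed 18 days after treatment.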

Mus musculus [12] = test: Weight change in intratumorally dosed BALB/c nude mouse bearing human A431 cells at 1 mg/kg after 17 days; assay type: functional, A-431
Summary of the method: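 A431 was transplanted subcutaneously into BALB/c nude mice. Intratumoral injections of a suspension in 0.5% gum arabic started when tumors reached 100–300 mm3. Injections were given five consecutive days per week for 3 weeks (days 1–5, 8–12, 15–19). Body weight change (g) was recorded on day 17.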

A-431 [13] = test: Antitumor activity against human A431 xenograft in BALB/c nude mouse at 1 mg/kg, ip after 10 days relative control; assay type: functional; details: route intraperitoneal; summary of the method: as §4
Mus musculus [14] = test: Weight change in human A431 xenografted BALB/c nude mouse at 1 mg/kg, po after 18 days; assay type: functional; summary of the method: as §5

Structure (SMILES)	IC50 (CCRF-HSB-2) [nM]	IC50 (KB) [nM]	IC50 (NCI-H460) [nM]	IC50 (HCT-116) [nM]	also measured
Cc1cccc2cc3c(=O)nc(-c4ccccc4)nc-3n(C)c12	700	3980			
COc1ccc2c(c1)cc1c(=O)nc(-c3ccccc3)nc-1n2C	1230	500	3100	2910	
COc1ccc2cc3c(=O)nc(-c4ccccc4)nc-3n(C)c2c1	2140	5040			
CCn1c2nc(-c3ccccc3)nc(=O)c-2cc2cc(C)ccc21	730	510			
COc1ccc2cc3c(=O)nc(-c4ccccc4)nc-3[nH]c2c1	24400	62700			
CCn1c2nc(-c3ccccc3)nc(=O)c-2[n+]([O-])c2ccccc21	960	2380			
Cn1c2nc(-c3ccccc3)nc(=O)c-2[n+]([O-])c2ccccc21	970	1080	2720	1800	IC50 (A-431 [1]): 1310 nM
CC(C)n1c2nc(-c3ccccc3)nc(=O)c-2[n+]([O-])c2ccccc21	980	2180	6050	6580	
Cc1ccc2c(c1)[n+]([O-])c1c(=O)nc(-c3ccccc3)nc-1n2C	500	1750	4390	3250	
Cc1cccc2cc3c(=O)nc(-c4ccccc4)nc-3[nH]c12	299000	> 350000			
COc1ccc2c(c1)[n+]([O-])c1c(=O)nc(-c3ccccc3)nc-1n2C			1330	720	
COc1cc2c(c(OC)c1OC)[n+]([O-])c1c(=O)nc(-c3ccccc3)nc-1n2C			3720	3760	
CCn1c2nc(-c3ccccc3)nc(=O)c-2cc2ccccc21	1790	2620			IC50 (A-431 [1]): 760 nM; Activity (Mus musculus [2]): -1.6 g; Activity (A-431 [3]): 109%
Cc1ccc2c(c1)cc1c(=O)nc(-c3ccccc3)nc-1n2C	1490	1860	2080	1680	IC50 (A-431 [1]): 2450 nM
Cn1c2nc(-c3ccccc3)nc(=O)c-2cc2ccccc21	11800	2330	2230	2110	IC50 (A-431 [1]): 1440 nM; Activity (Mus musculus [4]): -0.4 g; Activity (Mus musculus [2]): 0.1 g; Activity (Mus musculus [5]): -0.9 g; Activity (A-431 [6]): 97.6%; Activity (A-431 [3]): 57.2%; Activity (A-431 [7]): 53.4%; Activity (A-431 [8]): 51.8%; Activity (Mus musculus [9]): -1.7 g
Cc1cccc2c1n(C)c1nc(-c3ccccc3)nc(=O)c-1[n+]2[O-]	1290	3280			
CCn1c2nc(-c3ccccc3)nc(=O)c-2[n+]([O-])c2cc(C)ccc21	1710	2970			
O=c1nc(-c2ccccc2)nc2[nH]c3ccccc3cc1-2	3830	5120			IC50 (A-431 [1]): 3880 nM
Nc1ccn([C@@H]2O[C@H](CO)[C@@H](O)[C@@H]2O)c(=O)n1 [CYTARABINE]	150	700			
COc1cccc2c1C(=O)c1c(O)c3c(c(O)c1C2=O)C[C@@](O)(C(=O)CO)C[C@@H]3O[C@H]1C[C@H](N)[C@H](O)[C@H](C)O1 [DOXORUBICIN]					IC50 (A-431 [1]): 50 nM
CN[C@@H]1C[C@H]2O[C@@](C)([C@@H]1OC)n1c3ccccc3c3c4c(c5c6ccccc6n2c5c31)C(=O)NC4 [STAUROSPORINE]					Activity (Mus musculus [10]): -1 g; Activity (A-431 [11]): 72.9%; Activity (Mus musculus [12]): -0.6 g; Activity (A-431 [13]): 84.9%; Activity (Mus musculus [14]): -2 g
